procasp7 counter: counter-screen: procaspase-7 (human) activation. 330,000 tested, 0.093% active. activation, % at 8.5 µM. recombinant procaspase-7, Ac-DEVD-pNA absorbance 405 nm; D23A/D198A/D206A triple mutant, cannot self-cleave; scale: DMSO 0, 5 µM enzyme 100;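 active means percent activation above the screen-wide mean plus 3 SD, cut at about 25% in these data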
Target sequence (P55210 whole entry D23A/D198A/D206A): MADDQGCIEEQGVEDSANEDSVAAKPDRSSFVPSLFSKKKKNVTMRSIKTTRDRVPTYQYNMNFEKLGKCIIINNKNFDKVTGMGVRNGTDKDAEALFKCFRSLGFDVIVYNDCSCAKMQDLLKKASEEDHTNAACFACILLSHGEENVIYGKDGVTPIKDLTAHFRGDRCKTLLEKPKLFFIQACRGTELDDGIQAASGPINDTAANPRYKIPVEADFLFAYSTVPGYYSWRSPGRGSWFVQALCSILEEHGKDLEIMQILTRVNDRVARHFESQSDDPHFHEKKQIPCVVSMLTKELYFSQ
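System: Procaspase-7 triple mutant (PC-7 D3A); measure: % activation from two-timepoint absorbance difference, scaled to controls; times: 1 h compound preincubation, 2 h substrate cleavage, 25 °C; also added: Ac-DEVD-pNA substrate, 400 µM as added; measured by: Epi-absorbance of released pNA at 405 nm, two timepoints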
sPLA2-III inh: Blocks human group III sPLA2 activity; inhibition, % at 12.2 µM; Q9NZ20; 370,000 tested, 0.56% active; QFRET BODIPY PC-A2 liposome hydrolysis, fluorescence; AID 743126;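 active means inhibition above mean plus 3 SD of compounds lying within the high and low control bounds, cut at about 19% in these data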
PLC-gamma1 inh: PLC-gamma1 (human) inhibition, primary screen. P19174. 370,000 tested, 0.84% active. inhibition, % at 12.2 µM. AID 720700. purified PLC-gamma1, fluorogenic substrate, fluorescence
PLCb3 inh: inhibitors of human phospholipase C beta3 | Purified PLC-beta3, fluorogenic substrate, fluorescence | Q01970 | AID 720704 | 370,000 tested, 0.18% active | inhibition, % at 12.2 µM; in the data active means inhibition above about 11%
procasp3 activ: procaspase-3 (human) activation. 330,000 tested, 0.11% active. recombinant procaspase-3 D3A, Ac-DEVD-pNA absorbance 405 nm. activation, % at 8.5 µM;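 active means activation above the mean of all tested compounds plus 3 SD, cut at about 21% in these data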
Target sequence (P42574 whole entry D9A/D28A/D175A): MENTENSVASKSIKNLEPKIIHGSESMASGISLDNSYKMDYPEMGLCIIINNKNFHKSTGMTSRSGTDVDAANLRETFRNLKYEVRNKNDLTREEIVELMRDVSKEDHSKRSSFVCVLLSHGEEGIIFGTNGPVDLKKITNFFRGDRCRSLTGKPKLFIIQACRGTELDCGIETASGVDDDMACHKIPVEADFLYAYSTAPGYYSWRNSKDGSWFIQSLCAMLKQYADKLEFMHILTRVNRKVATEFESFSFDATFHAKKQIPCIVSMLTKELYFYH
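Technique: 405 nm absorbance of p-nitroaniline, reads at 0 and 120 min; Test system: Procaspase-3 D3A mutant; Incubation: 1 h enzyme-compound preincubation, then 2 h substrate reaction, 25 °C; Repeats: singlicate, each compound tested once; Benchmarks: low control DMSO wells, high control DMSO plus 5 µM PC-3 D3A.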
PLCg1 ctr: inhibits human PLC-gamma1 in PLC-beta3 counter-screen | shares compounds with PLC-gamma1 inh | purified PLC-gamma1, fluorogenic substrate, fluorescence | inhibition, % at 12.3 µM | 3,300 tested, 3.1% active | AID 743258
PLCb3 confirm: human PLC-beta3 inhibition, confirmation | 3,300 tested, 1% active | AID 743261 | shares compounds with PLC-gamma1 inh | inhibition, % at 12.3 µM | purified PLC-beta3, fluorogenic substrate fluorescence; in the data active means inhibition above about 11%
Of the large screens only hits and unclear results are named; the others gave an inactive call (follow-up assays come after a bar, where shown). Compounds with a hit are over-represented: about 1.6% of the library has one in this group of screens. Unless noted, no stated cut-off is given here; in the data, active means inhibition above about 9.5%; inactive means the rest.

O=C(O)CNCC1COc2ccccc2O1 (stereo unspecified)	none
COc1ccc(NS(=O)(=O)c2cccc(C(=O)NNC(=O)COc3ccccc3)c2)cc1	PLC-gamma1 inh 9.6 | PLCg1 ctr inactive | PLCb3 confirm inactive
CCC(=O)Nc1cnc(NC(=O)c2cccc(F)c2)cc1C	none
Fc1ccccc1COc1ccc(C(=S)N2CCCC2)cc1	none
Cc1c(CN(C)C(=O)c2ccc(Br)o2)cnn1C	PLC-gamma1 inh 12 | PLCg1 ctr inactive | PLCb3 confirm inactive
CCCNC(=O)C1(O)c2cc(Br)ccc2NC(=O)N1c1ccc(Cl)cc1 (stereo unspecified)	none
C[C@H](CO)N1C[C@H](C)[C@@H](CN(C)S(=O)(=O)c2ccc3c(c2)OCCCO3)OCc2cn(nn2)CCCC1=O	PLC-gamma1 inh 9.5 (no result: procasp7 counter, procasp3 activ) | PLCg1 ctr inactive | PLCb3 confirm inactive
CC1CCC(NC(=O)C2CCN(C(=O)Nc3ccccc3)CC2)CC1 (stereo unspecified)	none
CC(=O)c1c(C)[nH]c(C(=O)OCC(=O)N2CCc3ccccc3C2)c1C	none
Cc1ccc(S(=O)(=O)NC[C@H]2O[C@@H](n3ccc(N)nc3=O)[C@H](O)[C@@H]2O)s1	none (no result: procasp7 counter, procasp3 activ)
O=C(CN1C(=O)NC2(CCCC2)C1=O)OCc1ccc(Cl)c(Cl)c1	none
Cc1cccn2cc(CNC(=O)c3ccco3)nc12	PLCb3 inh 11 | PLCg1 ctr inactive | PLCb3 confirm inactive
CCOc1cc(CNCC(C)C)c(Cl)cc1OCC(=O)Nc1ccccc1	none
O=C(CSc1cccc[n+]1[O-])Nc1cc([N+](=O)[O-])ccc1Cl	none
O=C(O)CCN(Cc1ccccc1)S(=O)(=O)c1ccc(Cl)cc1F	PLC-gamma1 inh 9.6 | PLCg1 ctr inactive | PLCb3 confirm inactive
O=S1(=O)CC(N2CCSCC2)CN1Cc1cn(Cc2ccc(C(F)(F)F)cc2)nn1 (stereo unspecified)	PLC-gamma1 inh 13.0 (no result: procasp7 counter, procasp3 activ) | PLCg1 ctr inactive | PLCb3 confirm inactive
CCN(CC)CCNC(=O)C1(O)c2cc(Br)ccc2NC(=O)N1c1ccc(Cl)cc1 (stereo unspecified)	PLC-gamma1 inh 12 | PLCg1 ctr inactive | PLCb3 confirm inactive
O=C(O)CCC(=O)N1CCc2cc(S(=O)(=O)N(CCc3ccccc3)Cc3ccccc3)ccc21	PLC-gamma1 inh 10 | PLCg1 ctr inactive | PLCb3 confirm inactive
COCc1c(C(=O)OCC(=O)c2c(N)n(CC(C)C)c(=O)n(C)c2=O)oc2ccccc12	none
CCn1c(N2CCC(C)CC2)nc2c1c(=O)n(C)c(=O)n2C	sPLA2-III inh 25.6, PLC-gamma1 inh 11.7 | PLCg1 ctr inactive | PLCb3 confirm inactive
C[C@H](CO)N1C[C@H](C)[C@@H](CN(C)C(=O)c2ccccc2)OCc2cn(nn2)CCCC1=O	PLCb3 inh 11 (no result: procasp7 counter, procasp3 activ) | PLCg1 ctr inactive | PLCb3 confirm inactive
COCCNC(=S)N1C[C@H]2CON(C)[C@H]2C[C@H]1c1ccccc1Br	PLC-gamma1 inh 9.7 (no result: procasp7 counter, procasp3 activ) | PLCg1 ctr inactive | PLCb3 confirm inactive
CN(C)S(=O)(=O)c1cc([N+](=O)[O-])ccc1N1CCCCCC1	PLC-gamma1 inh 10 | PLCg1 ctr inactive | PLCb3 confirm inactive
Cc1ccccc1CSCC(=O)NC(=O)NCc1ccco1	none
Cc1ccc2c(c1)-n1c(nc3ccc(C)cc3c1=O)C(Cc1ccc(O)cc1)NC2=O (stereo unspecified)	none
O=C(/C=C/c1ccco1)NC(=S)Nc1cccc(C(=O)O)c1	PLC-gamma1 inh 19 | PLCg1 ctr 19 | PLCb3 confirm inactive
O=C(OCc1ccccc1)N1CCC2CC1c1ccc(N3CCN(Cc4ccccc4)CC3)cc12 (stereo unspecified)	PLCb3 inh 13.5 (no result: procasp7 counter, procasp3 activ) | PLCg1 ctr inactive | PLCb3 confirm inactive
CC1(C)Cc2c(sc(/N=C/N3CCCC3)c2C#N)C(C)(C)N1	PLC-gamma1 inh 18.7, PLCb3 inh 12.9 | PLCg1 ctr inactive | PLCb3 confirm inactive
CCC(C)c1ccc(S(=O)(=O)Nc2cccnc2)cc1 (stereo unspecified)	none
COc1ccc(CNC(=O)O[C@H]2CC[C@@]34CCCN3C(=O)CCC[C@H]4C2)cc1OC	none (no result: procasp7 counter, procasp3 activ)
O=C(Nn1cnnc1)C1Cc2ccccc2CN1S(=O)(=O)c1ccc(F)cc1 (stereo unspecified)	PLC-gamma1 inh 10 | PLCg1 ctr inactive | PLCb3 confirm inactive
O=C(CCCC(=O)N1CCc2ccccc21)N1CCc2ccccc21	none (no result: procasp7 counter, procasp3 activ)
COC(=O)c1cccc(NC(=O)C(C)N2C(=O)c3ccccc3C2=O)c1 (stereo unspecified)	PLC-gamma1 inh 10.0 | PLCg1 ctr inactive | PLCb3 confirm inactive
CC1(C)Cc2c(sc(/N=C/N3CCCCCC3)c2C#N)C(C)(C)N1	none
COc1ccc(CN=C2NC(=O)CC(C(=O)Nc3cc(C)cc(C)c3)S2)cc1 (stereo unspecified)	PLCb3 inh 17 | PLCg1 ctr inactive | PLCb3 confirm inactive
O=C1c2ccccc2C(Nc2ccc(Cl)cn2)N1Cc1ccccc1 (stereo unspecified)	none
CCOC(=O)C(NC(=O)c1ccccc1)(N1CCOCC1)C(F)(F)F (stereo unspecified)	PLC-gamma1 inh 10 | PLCg1 ctr inactive | PLCb3 confirm inactive
COc1ccc(-c2nnc(SCC(=O)Nc3ccccc3)n2C)cc1	PLC-gamma1 inh 13 | PLCg1 ctr inactive | PLCb3 confirm inactive
O=C(c1ccc(Br)o1)N(Cc1ccccc1)Cc1ccccc1	none
O=C(NCc1ccc(OC(F)(F)F)cc1)C1CC2Cn3c(nc4ccccc43)C2N1Cc1ccccc1 (stereo unspecified)	none
CCOC(=O)c1c(CC(C)C)csc1NC(=O)CCl	PLCb3 inh 11 | PLCg1 ctr inactive | PLCb3 confirm inactive
CCOc1ccc(NC(=O)CN(C)C(=O)c2cccnc2Sc2ccc(Cl)cc2)cc1OCC	none
Cc1ccc(C(C)C)cc1S(=O)(=O)NCc1cccnc1	PLC-gamma1 inh 9.9 | PLCg1 ctr inactive | PLCb3 confirm inactive
COc1cc(C(=O)COC(=O)c2ccc3c(c2)OCCO3)cc(OC)c1OC	none (no result: procasp7 counter, procasp3 activ)

From PubChem
